Results on 45 compounds are retold here after ChEMBL document CHEMBL2046299, “Construction and functionalization of fused pyridine ring leading to novel compounds as potential antitubercular agents” (Bioorg Med Chem Lett, 2012).

≈ marks a conversion by molar mass, not a printed value.

One series relates to Mycobacterium tuberculosis. The series can be described thus: Antitubercular activity against Mycobacterium tuberculosis H37Rv ATCC 27294 assessed as minimum concentration required to inhibit 90% growth after 1 week by fluorescence-based microplate Alamar Blue assay. Particulars: H37Rv ATCC 27294, 168 h. Type of series: functional. Summed up:
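M. tuberculosis H37Rv, MABA with fluorescence read-out. MIC taken as the lowest concentration cutting fluorescence by 90% relative to bacteria-only controls. Rifampicin, isoniazid and moxifloxacin served as reference compounds.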
A word on the MIC90: it is the lowest concentration that inhibits either 90% of growth or 90% of the strains tested, depending on the study. Consider `COc1c(N2C[C@@H]3CCCN[C@@H]3C2)c(F)cc2c(=O)c(C(=O)O)cn(C3CC3)c12` [MOXIFLOXACIN], for which the MIC90 was 0.39 µg/mL (≈ 0.972 µM). The same measure, in the same setting: the value for `COC(=O)c1cc(C)n(O)c(=O)c1` was more than 100 µg/mL; that for `O=C(O)c1cc(Cl)[n+]([O-])c2ccccc12` was more than 100 µg/mL. Take `Cc1ccc2c(c1)c(C(=O)O)cc(=O)n2O`: the MIC90 is more than 100 µg/mL.

Regarding `O=C(O)c1cc(=O)[nH]c2c1CCCCCC2`, the MIC90 is more than 50 µg/mL.

Turning to `O=C(O)c1cc(Cl)[n+]([O-])c2c1CCCC2`, the MIC90 is more than 100 µg/mL. `Cc1cc(C(=O)O)cc(=O)[nH]1`: the MIC90 is more than 50 µg/mL. `O=C(O)c1cc(O)nc2ccccc12`: the MIC90 is more than 50 µg/mL. In the case of `COC(=O)c1cc(C)[n+]([O-])c(Cl)c1`, the MIC90 was more than 100 µg/mL.

Take `Cc1ccc2c(c1)c(C(=O)O)cc(Cl)[n+]2[O-]`: the MIC90 was more than 100 µg/mL. On to `CCOC(=O)c1cc(Cl)[n+]([O-])c2ccc(C)cc12`, for which the MIC90 is 4.33 µg/mL (≈ 16.3 µM).

For the compound `CCOc1cc(C(=O)O)c2c([n+]1[O-])CCC2`, the MIC90 was more than 100 µg/mL. Same read-out and setting: next, `O=C(O)c1cc(=O)n(O)c2c1CCCC2`: more than 100 µg/mL.

On to `NNC(=O)c1cc(=O)[nH]c2c1CCC2`, for which the MIC90 is more than 100 µg/mL. In the case of `CO[C@H]1/C=C/O[C@@]2(C)Oc3c(C)c(O)c4c(O)c(c(/C=N/N5CCN(C)CC5)c(O)c4c3C2=O)NC(=O)/C(C)=C\C=C\[C@H](C)[C@H](O)[C@@H](C)[C@@H](O)[C@@H](C)[C@H](OC(C)=O)[C@@H]1C` [RIFAMPIN], the MIC90 was determined as 0.05 µg/mL (≈ 0.0608 µM). Take `O=C(O)c1cc(Cl)[n+]([O-])c2c1CCC2`: the MIC90 is more than 50 µg/mL.

Take `NNC(=O)c1ccncc1` [ISONIAZID]: the MIC90 stood at 0.33 µg/mL (≈ 2.41 µM). As to `O=C(O)c1cc(Cl)[n+]([O-])c2c1CCCCCC2`, the MIC90 is more than 100 µg/mL. Consider `NNC(=O)c1cc(=O)[nH]c2ccc(F)cc12`, for which the MIC90 is more than 100 µg/mL. For the compound `O=C(O)c1cc(Cl)[n+]([O-])c2ccc(F)cc12`, the MIC90 was more than 100 µg/mL. On the same count and under the same terms, next, `COC(=O)c1cc(Cl)[n+]([O-])c2c1CCCCCC2`: more than 50 µg/mL. Regarding `Cc1ccc2[nH]c(=O)cc(C(=O)O)c2c1`, the MIC90 is more than 50 µg/mL.

As for `CCOc1cc(C(=O)O)cc(OCC)[n+]1[O-]`, the MIC90 was more than 100 µg/mL. Same read-out and setting: next, `O=C(O)c1cc(=O)[nH]c2ccc(F)cc12`: more than 50 µg/mL. For `COC(=O)c1cc(Cl)[n+]([O-])c2c1CCCC2`, the MIC90 was more than 100 µg/mL. For the compound `Cc1ccc2[nH]c(=O)cc(C(=O)NN)c2c1`, the MIC90 is more than 100 µg/mL. Take `O=C(O)c1cc(=O)[nH]c2ccc([N+](=O)[O-])cc12`: the MIC90 is more than 50 µg/mL. As for `NNC(=O)c1cc(=O)[nH]c2ccccc12`, the MIC90 is more than 100 µg/mL. `Cc1cc(C(=O)O)cc(=O)n1O`: the MIC90 is more than 50 µg/mL.

In the case of `CCOC(=O)c1cc(Cl)[n+]([O-])c2ccccc12`, the MIC90 was determined as 9.2 µg/mL (≈ 36.6 µM). Regarding `O=C(O)c1cc(=O)[nH]c2c1CCC2`, the MIC90 is more than 50 µg/mL.

On to `O=C(O)c1cc(=O)n(O)c2ccccc12`, for which the MIC90 was more than 100 µg/mL. As for `O=C(O)c1cc(O)nc(O)c1` [CITRAZINIC ACID], the MIC90 was more than 50 µg/mL. With `CCOc1cc(C(=O)O)c2c([n+]1[O-])CCCC2`, the MIC90 was more than 100 µg/mL. For the compound `O=C(O)c1cc(=O)[nH]c2c1CCCC2`, the MIC90 is more than 50 µg/mL. As to `Cc1cc(C(=O)O)cc(Cl)[n+]1[O-]`, the MIC90 was more than 100 µg/mL.

As for `O=C(O)c1cc(=O)n(O)c2c1CCC2`, the MIC90 is more than 100 µg/mL.

Regarding `CCOC(=O)c1cc(Cl)[n+]([O-])c2ccc(F)cc12`, the MIC90 was 10.9 µg/mL (≈ 40.4 µM). For `O=C(O)c1cc(O)n(O)c(=O)c1`, the MIC90 was more than 100 µg/mL. `CCCn1c(=O)[nH]c(=O)c2c(C(=O)O)cc(Cl)nc21`: the MIC90 is 91.7 µg/mL (≈ 323 µM). Still for that read-out and setting: next, `NNC(=O)c1cc(=O)[nH]c2ccc([N+](=O)[O-])cc12`: more than 100 µg/mL; `CCCn1c(=O)[nH]c(=O)c2c(C(=O)O)cc(=O)[nH]c21`: more than 100 µg/mL. For `O=C(O)c1cc(=O)n(O)c2ccc(F)cc12`, the MIC90 was more than 100 µg/mL. As for `NNC(=O)c1cc(=O)[nH]c2c1CCCC2`, the MIC90 is more than 100 µg/mL.

As for `COC(=O)c1cc(Cl)[n+]([O-])c2c1CCC2`, the MIC90 was more than 100 µg/mL.

The test system of a further series is Mycobacterium tuberculosis. Put plainly: Antitubercular activity against non-replicating Mycobacterium tuberculosis assessed as minimum concentration required to inhibit 90% growth after 10 days under anaerobic condition by luciferase-based low-oxygen recovery assay.
Details: not given
The format is functional. The gist of the method:
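Non-replicating M. tuberculosis, low-oxygen recovery assay with luciferase read-out, run on compounds selected from the MABA screen. MIC taken as the lowest concentration inhibiting recovery of luciferase signal by ≥90% relative to bacteria-only controls. Rifampicin, isoniazid and moxifloxacin served as references.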
For the compound `NNC(=O)c1ccncc1` [ISONIAZID], the “inhibition (INH)” value amounted to 84%.

Staying with this series, now noted: Mycobacterium tuberculosis, 240 h.
For the compound `COc1c(N2C[C@@H]3CCCN[C@@H]3C2)c(F)cc2c(=O)c(C(=O)O)cn(C3CC3)c12` [MOXIFLOXACIN], the MIC90 is 15.9 µg/mL (≈ 39.7 µM). Still for that read-out and setting: next, `CCOC(=O)c1cc(Cl)[n+]([O-])c2ccc(C)cc12`: 3.65 µg/mL (≈ 13.7 µM); `NNC(=O)c1ccncc1` [ISONIAZID]: more than 128 µg/mL; `CCOC(=O)c1cc(Cl)[n+]([O-])c2ccccc12`: 7.3 µg/mL (≈ 29 µM).

In the case of `CCOC(=O)c1cc(Cl)[n+]([O-])c2ccc(F)cc12`, the MIC90 is 13.1 µg/mL (≈ 48.6 µM).

Tested on in the next series: not listed separately
The series can be described thus: (§1) Cytotoxicity against african green monkey Vero cells after 72 hrs by MTS assay. The format is cell-based, Chlorocebus sabaeus. Particulars: chlorocebus sabaeus, Vero cells; read-out: INH. Background: Tetrazolium assays rely on reduction of a dye to a coloured formazan, in cell work by metabolically active cells.
As to `CCOC(=O)c1cc(Cl)[n+]([O-])c2ccc(C)cc12`, the cytotoxicity at 72 h amounted to 96%.

A further series deals with Vero. The description is as §1. Particulars: Chlorocebus sabaeus, Vero, 72 h. Type of series: cell-based, Chlorocebus sabaeus.
A word on the IC50: it is the concentration at which inhibition is half-maximal. Regarding `CCOC(=O)c1cc(Cl)[n+]([O-])c2ccc(C)cc12`, the IC50 was less than 8 µg/mL.
